Source: ChEMBL document CHEMBL1140300, “Synthesis and pharmacological characterization of exo-2-(2'-chloro-5-pyridinyl)-7-(endo and exo)-aminobicyclo[2.2.1]heptanes as novel epibatidine analogues” (J Med Chem, 2005)

Assays:
[1] = biological target: Neuronal acetylcholine receptor; alpha4/beta2 (Rattus norvegicus, UniProt P09483+P12390); experiment: Displacement of [3H]epibatidine from alpha4beta2 nAChR in rat cerebral cortex; assay type: tissue-based
[2] = biological target: Neuronal acetylcholine receptor subunit alpha-7 (Homo sapiens, UniProt P36544); experiment: Displacement of [125]iodoMLA from alpha-7 nAChR
Neuronal acetylcholine receptor subunit alpha-7, sequence (P36544 whole entry): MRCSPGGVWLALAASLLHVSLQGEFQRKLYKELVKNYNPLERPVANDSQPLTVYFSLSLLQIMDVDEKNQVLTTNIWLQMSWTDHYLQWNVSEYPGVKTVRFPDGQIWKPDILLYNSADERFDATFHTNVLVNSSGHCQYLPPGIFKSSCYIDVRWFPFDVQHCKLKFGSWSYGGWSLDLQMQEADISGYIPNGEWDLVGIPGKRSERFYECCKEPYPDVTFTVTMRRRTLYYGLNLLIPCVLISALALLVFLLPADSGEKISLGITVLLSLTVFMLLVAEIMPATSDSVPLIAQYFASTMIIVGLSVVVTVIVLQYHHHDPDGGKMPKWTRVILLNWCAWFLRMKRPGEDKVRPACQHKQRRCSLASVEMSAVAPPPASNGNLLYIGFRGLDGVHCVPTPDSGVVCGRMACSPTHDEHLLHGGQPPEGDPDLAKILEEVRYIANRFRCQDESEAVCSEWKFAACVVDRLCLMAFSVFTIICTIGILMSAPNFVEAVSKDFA

Mus musculus [3] = experiment: Antinociceptive activity in sc dosed mouse by tail-flick method; assay type: functional
Procedure, shortened: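 Mouse tail-flick (D'Amour–Smith): tail exposed to heat lamp, latency to flick recorded. Control latency (2–4 s) taken per mouse before treatment, test latency after sc dosing. Response as %MPE = [(test – control)/(maximum latency – control) × 100]. ED50 with 95% confidence limits by unweighted least-squares linear regression.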

Mus musculus [4] = experiment: Antinociceptive activity in sc dosed mouse by hotplate method; assay type: functional
Procedure, shortened: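 Mouse hot-plate at 55.0 °C, animal in 10 cm glass cylinder. Two control latencies ≥10 min apart (normal 8–12 s). End point is jumping or paw licking. Tested 5 min after sc injection across a dose range. Response as %MPE = [(test – control)/(maximum latency – control) × 100]. ED50 with 95% confidence limits by unweighted least-squares linear regression.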

Mus musculus [5] = experiment: Activity in sc dosed mouse by hypothermia test; assay type: functional
Procedure, shortened: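 Rectal temperature in mice via thermistor probe inserted 24 mm, read just before and at several times after sc injection of saline or test compound. Change from pretreatment value per mouse. Ambient 21–24 °C. ED50 with 95% confidence limits by unweighted least-squares linear regression.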

Mus musculus [6] = experiment: Effect on locomotor activity in sc dosed mouse; assay type: functional
Procedure, shortened: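 Spontaneous activity: mice placed in individual photocell cages (28 × 16.5 cm) 5 min after sc dosing of 0.9% saline or test compound. Beam interruptions (two banks of eight cells) counted over the next 10 min.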

Neuronal acetylcholine receptor; alpha4/beta2, sequence (P09483 whole entry): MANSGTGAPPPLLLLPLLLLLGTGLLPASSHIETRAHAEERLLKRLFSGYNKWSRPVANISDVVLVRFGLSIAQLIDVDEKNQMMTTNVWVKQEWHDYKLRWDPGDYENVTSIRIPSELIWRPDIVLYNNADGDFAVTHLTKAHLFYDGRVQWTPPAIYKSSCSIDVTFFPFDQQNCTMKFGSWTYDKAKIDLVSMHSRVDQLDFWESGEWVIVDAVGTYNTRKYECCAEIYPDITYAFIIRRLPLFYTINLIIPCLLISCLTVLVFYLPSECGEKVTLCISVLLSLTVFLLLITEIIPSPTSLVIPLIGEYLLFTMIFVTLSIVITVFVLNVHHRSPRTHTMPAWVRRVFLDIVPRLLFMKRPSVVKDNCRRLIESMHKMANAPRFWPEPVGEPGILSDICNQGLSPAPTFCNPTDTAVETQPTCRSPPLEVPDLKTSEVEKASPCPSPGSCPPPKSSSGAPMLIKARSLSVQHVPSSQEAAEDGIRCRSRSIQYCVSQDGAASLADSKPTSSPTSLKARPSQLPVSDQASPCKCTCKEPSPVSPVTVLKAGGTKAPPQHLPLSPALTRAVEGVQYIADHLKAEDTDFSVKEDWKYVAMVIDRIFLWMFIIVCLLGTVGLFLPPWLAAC
Neuronal acetylcholine receptor; alpha4/beta2, sequence (P12390 whole entry): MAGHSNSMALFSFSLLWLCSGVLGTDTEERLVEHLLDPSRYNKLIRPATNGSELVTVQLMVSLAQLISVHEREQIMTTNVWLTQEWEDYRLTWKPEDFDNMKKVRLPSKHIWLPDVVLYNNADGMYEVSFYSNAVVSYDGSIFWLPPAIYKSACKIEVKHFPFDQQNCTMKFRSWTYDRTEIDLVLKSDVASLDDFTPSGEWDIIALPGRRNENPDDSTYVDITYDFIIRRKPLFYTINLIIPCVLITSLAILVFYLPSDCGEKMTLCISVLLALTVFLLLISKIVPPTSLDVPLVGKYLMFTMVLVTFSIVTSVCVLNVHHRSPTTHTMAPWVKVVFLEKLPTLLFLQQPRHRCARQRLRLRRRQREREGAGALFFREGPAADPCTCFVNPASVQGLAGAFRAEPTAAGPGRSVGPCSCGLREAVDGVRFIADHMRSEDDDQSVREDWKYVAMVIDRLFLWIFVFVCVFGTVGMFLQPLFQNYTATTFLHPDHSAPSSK

| Compound | Ki [1] | Ki [2] | ED50 (Mus musculus [3]) | ED50 (Mus musculus [4]) | ED50 (Mus musculus [5]) | ED50 (Mus musculus [6]) |
| --- | --- | --- | --- | --- | --- | --- |
| Clc1ccc([C@H]2CC3CCC2[C@@H]3NCc2ccccc2)cn1 (relative stereo) | > 1000 nM | > 200 nM | – | – | – | – |
| Cl.Cl.Cl.N[C@H]1C2CCC1[C@@H](c1ccc(Cl)nc1)C2 (relative stereo) | 8.2 nM | > 700 nM | 4.5 mg/kg | 2.9 mg/kg | 3.4 mg/kg | – |
| Clc1ccc([C@H]2CC3CCC2[C@H]3NCc2ccccc2)cn1 (relative stereo) | > 1000 nM | > 700 nM | – | – | – | – |
| Cl.N[C@@H]1C2CCC1[C@@H](c1ccc(Cl)nc1)C2 (relative stereo) | 10.9 nM | > 700 nM | 4.5 mg/kg | 4.4 mg/kg | 2.3 mg/kg | 1.1 mg/kg |
| Cl.Clc1ccc([C@H]2CC3CCC2N3)cn1 (some centres undefined) [EPIBATIDINE HYDROCHLORIDE] | – | 198 nM | 0.006 mg/kg | 0.004 mg/kg | 0.004 mg/kg | 0.001 mg/kg |
| CN1CCC[C@H]1c1cccnc1.Cl [NICOTINE HYDROCHLORIDE] | – | – | 1.3 mg/kg | 0.65 mg/kg | 1 mg/kg | 0.5 mg/kg |
